According to ChEMBL document CHEMBL1144999, “Identification of a novel, selective GABA(A) alpha5 receptor inverse agonist which enhances cognition” (J Med Chem, 2003):

What was measured:
[1] = target: T1, Gamma-aminobutyric acid receptor subunit alpha-5 (Homo sapiens) (UniProt P31644); experiment: Binding selectivity for GABA-A alpha5 subunit over GABA-A alpha1,alpha2 or alpha3 subunit receptors
T1 sequence (whole entry): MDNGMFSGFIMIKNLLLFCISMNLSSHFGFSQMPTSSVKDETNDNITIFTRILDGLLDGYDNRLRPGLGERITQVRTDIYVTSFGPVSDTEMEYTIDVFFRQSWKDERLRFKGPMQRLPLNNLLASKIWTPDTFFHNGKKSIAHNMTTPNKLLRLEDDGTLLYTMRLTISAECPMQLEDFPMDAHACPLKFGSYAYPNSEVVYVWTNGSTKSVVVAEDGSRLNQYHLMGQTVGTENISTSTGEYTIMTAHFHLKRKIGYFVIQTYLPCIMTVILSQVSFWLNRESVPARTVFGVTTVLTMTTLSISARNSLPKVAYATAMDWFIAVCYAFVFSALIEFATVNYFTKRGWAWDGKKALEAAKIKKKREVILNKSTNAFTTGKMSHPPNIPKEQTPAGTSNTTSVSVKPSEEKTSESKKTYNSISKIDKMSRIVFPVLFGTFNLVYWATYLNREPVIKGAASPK
Method in brief: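 Ki from [3H]Ro 15-1788 displacement at human recombinant α1, α2, α3 or α5 with β3γ2 receptors in L(tk-) cell membranes. […] Ki is geometric mean ± SEM of three determinations, and the ratio is taken against the α5 Ki.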

[2] = target: GABA-A receptor; alpha-1/beta-3/gamma-2 (Homo sapiens) (UniProt P14867+P18507+P28472); experiment: Efficacy for human GABA-A receptor alpha-1-beta-3-gamma-2 subunits expressed in mammalian fibroblast L(tk-)cells; type: cell-based
[3] = target: GABA-A receptor; alpha-3/beta-3/gamma-2 (Homo sapiens) (UniProt P18507+P28472+P34903); experiment: Efficacy for human GABA-A receptor alpha-3-beta-3-gamma-2 subunits expressed in mammalian fibroblast L(tk-)cells; type: cell-based
[4] = target: T2, Gamma-aminobutyric acid receptor subunit alpha-5 (Mus musculus) (UniProt Q8BHJ7); experiment: In vivo [3H]L-655708 binding to mouse GABA-A receptor alpha-5 subunit at 3 mg/kg ip dose; type: organism-based; parameters: dose 3 mg/kg
T2 sequence (whole entry): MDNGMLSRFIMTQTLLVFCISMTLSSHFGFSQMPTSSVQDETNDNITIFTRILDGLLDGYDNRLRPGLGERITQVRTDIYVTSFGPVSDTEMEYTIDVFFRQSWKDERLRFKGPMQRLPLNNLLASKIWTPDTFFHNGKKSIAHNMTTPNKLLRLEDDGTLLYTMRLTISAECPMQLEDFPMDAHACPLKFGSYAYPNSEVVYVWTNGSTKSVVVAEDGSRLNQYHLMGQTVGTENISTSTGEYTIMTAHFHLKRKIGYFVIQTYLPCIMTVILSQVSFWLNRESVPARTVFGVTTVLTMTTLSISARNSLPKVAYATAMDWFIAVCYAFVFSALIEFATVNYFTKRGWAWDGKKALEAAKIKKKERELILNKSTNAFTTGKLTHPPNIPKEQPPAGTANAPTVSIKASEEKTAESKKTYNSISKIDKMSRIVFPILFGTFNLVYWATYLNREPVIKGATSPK
Method in brief: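 Mice were dosed ip at 10 mL/kg in 70% PEG 300. Controls were vehicle (total binding) and 5 mg/kg bretazenil (nonspecific). [3H]L-655,708 (11 µCi/mL, 1 mL/kg) was given iv 1 min before killing, 30 min after drug. Forebrain was homogenized in ice-cold 10 mM KH2PO4/100 mM KCl pH 7.4, filtered and counted by scintillation. Occupancy = 100 − (drug/vehicle specific binding)×100.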

[5] = target: T3, GABA-A receptor; alpha-5/beta-3/gamma-2 (Homo sapiens) (UniProt P18507+P28472+P31644); experiment: Efficacy for human GABA-A receptor alpha-5-beta-3-gamma-2 subunits expressed in mammalian fibroblast L(tk-)cells; type: cell-based
[6] = target: GABA-A receptor; alpha-2/beta-3/gamma-2 (Homo sapiens) (UniProt P18507+P28472+P47869); experiment: Efficacy for human GABA-A receptor alpha-2-beta-3-gamma-2 subunits expressed in mammalian fibroblast L(tk-)cells; type: cell-based
[7] = target: T3, GABA-A receptor; alpha-5/beta-3/gamma-2 (Homo sapiens); experiment: Efficacy for GABA-A receptor alpha-5-beta-3-gamma-2 subunits expressed in Xenopus laevis oocytes by two-electrode voltage clamp recording; type: cell-based; conditions: Oocyte
Method in brief: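 Two-electrode voltage clamp on Xenopus laevis oocytes injected with human α5β3γ2 cDNA, recorded 2-4 days after injection. Expression checked with 3 mM GABA; oocytes with currents <0.3 μA rejected. A GABA EC20 was determined per oocyte. Compound applied at a single concentration near 100× Ki. Efficacy (%) = (current with compound/control EC20 current × 100) − 100.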

[8] = target: GABA-A receptor; anion channel; experiment: Binding affinity for GABA-A Benzodiazepine receptor; type: protein-complex assay
Method in brief: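 Displacement of [3H]Ro 15-1788 binding from harvested L(tk-) cells stably expressing human recombinant GABA-A receptors with β3 and γ2 subunits plus α1, α2, α3 or α5. […] Ki given as geometric mean ± SEM of three independent determinations.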

[9] = target: T1, Gamma-aminobutyric acid receptor subunit alpha-5 (Homo sapiens); experiment: Binding selectivity for human gamma-aminobutyric-acid A receptor alpha-5 over GABA A alpha1,alpha2 and alpha-3 receptors

Row | SMILES | Selectivity [1] | Efficacy [2] | Efficacy [3] | Occupancy [4] | Efficacy [5] | Efficacy [6] | Efficacy [7] | Ki [8] | Selectivity [9]
1 | CC1(C)CC(=O)c2c(SCCO)sc(-c3nccs3)c2C1 | 13 | -21% | -3% | 91% | -51% | -1% | -38 |  | 
2 | CC(=O)c1cc2c(s1)CCCC1=C2NN(c2ccc(Cl)cc2)C(=O)C1 |  |  |  |  |  |  |  | 4.2 nM | 
3 | CCc1c(C(=O)OC)ncc2[nH]c3cc(OC)c(OC)cc3c12 |  | -71% |  |  |  | -53% | -34 |  | 6
